According to ChEMBL document CHEMBL4513216, “Probing the Open Global Health Chemical Diversity Library for Multistage-Active Starting Points for Next-Generation Antimalarials” (ACS Infect Dis, 2020):

Assay: Toxicity liver stage against HepG2, at 10uM
Type: cell-based
Design: test concentration 10 uM, cell line HepG2-A16-CD81EGFP
Conditions: human, HepG2-A16-CD81EGFP cells; read-out: INHIBITION
Summary of the method: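 Uninfected HepG2-A16-CD81EGFP cells, 3 × 10^3 per well, 1536-well, plated on prespotted compound at 10 μM final, parasite-free screening media added to match infected plates; puromycin 10 μM positive, DMSO 0.5% negative; run in parallel with 48 h PbLuc assay at 37 °C, 5% CO2; viability by CellTiter-Glo luminescence, normalized to controls.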

Structure (SMILES)	cytotoxicity at 10 µM [%]
CC(C)N1CC[C@H](c2nnc(Cc3c[nH]c4ccccc34)o2)C1	-9.04
CN1CCOC[C@H]1c1nc(-c2cccnc2)c[nH]1	-0.405
CC(C)C(=O)N1CCOC[C@H](Oc2ccc(C(F)(F)F)cc2)C1	4.53
O[C@@H]1C[C@@H](c2nc(-c3ccc(OC(F)(F)F)cc3)no2)N(CC2CC2)C1	1.32
CC(=O)N1CC[C@H]2CC(=O)N(C3CCCCC3)CC[C@H]2C1	0.325
CN1C(=O)CO[C@H]2CN(C(=O)Nc3ccc(F)cc3)C[C@H]21	-2.22
CC[C@@H](C)[C@H](NC(=O)CCn1cc(C(C)=O)c2ccccc21)C(=O)O	-5.27
CCN(c1ccsc1C(=O)N1CCSCC1)S(=O)(=O)c1ccccc1	8.24
NC(=O)c1nnn(-c2ccc(Cl)cc2)n1	8.99
O=C(Cc1c(F)cccc1Cl)Nc1cc(N2CCCC2)ncn1	-2.85
CN(C)CC1CSCCCN1S(=O)(=O)Cc1cccc(F)c1 (centres undefined)	-3.63
CN(C)C(=O)N1C[C@@H](C(=O)NCc2ccco2)C[C@H]2OCC[C@H]21	2.57
CC(=O)N1[C@H](Cn2cncn2)C[C@@H]2CN(C(=O)NC3CC3)CC[C@@H]21	-5.16
CN1CCN(Cc2cn3c(n2)CN(C(=O)N2CCCC2)CC3)CC1	3.23
NC(=O)N1CC[C@@H]2O[C@H](COCC(=O)N3CCCC3)CC[C@@H]21	-1.49
O=C(c1ccn(COc2ccc(F)cc2)n1)N1CCCC1	6.25
CN(C)C(=O)c1ccn(COc2ccccc2Cl)n1	6.91
Cc1noc(C)c1CCC(=O)N[C@@H]1CCC[C@@H](Oc2cccnc2)[C@@H]1O	-0.903
CN(CC(=O)Nc1cc(C(F)(F)F)c[nH]c1=O)Cc1ccccc1	12
CC(C)(Oc1ccc2c(c1)CCCC2=O)C(=O)NCc1ccco1	-2.74
Cc1nc(C)n(CC2CCCCN2c2ccnc(-c3ccccc3)n2)n1 (centres undefined)	-1.17
CC(C)(C)n1c(NC(=O)CNC(=O)NC2CC2)nc2ccccc21	4.23

Structure (SMILES)	cytotoxicity at 10 µM [%]
CC(NS(=O)(=O)CCCC#N)c1cccc(-n2cccn2)c1 (centres undefined)	1.42
Cc1n[nH]c(-c2ccc(NC(=O)C(C)N3CCN(C)CC3)cc2)n1 (centres undefined)	6.03
CC(C)(C)OC(=O)N(CCNS(=O)(=O)N1CCOCC1)C1CC1	-4.43
CCOc1cccc(COC(=O)c2cc(C)on2)n1	-5.08
CC(C)OCCCNC(=O)CN1CCN(c2nccs2)C(C)C1 (centres undefined)	1.4
Cc1occc1C(=O)N1CCCN(Cc2ncc(Cl)n2C)CC1	-1.25
CC(C)n1cnnc1CNC(=O)CCCOc1ccccc1F	-4.56
CC(C)c1cc(C(=O)N2CCc3ccccc3C2C(=O)O)nn1C (centres undefined)	-2.53
Cc1nn(-c2ccccc2)c(C)c1CNC(=O)NC1CC(=O)N(C)C1 (centres undefined)	-2.17
CN1CCN(C2CCN(Cc3ccc(Cl)s3)CC2)C1=O	11.2
Cn1cc(C(=O)N2CCCC2c2ccc3c(c2)OCCO3)ccc1=O (centres undefined)	3.92
CS(=O)(=O)NCC1CCCCN1Cc1ccccc1C#N (centres undefined)	-11.5
Cc1ccc(C(=O)N(Cc2ccccc2F)C2CC2)c(=O)[nH]1	0.846
Cc1nc(CNC2CCc3ncnn3C2)oc1C (centres undefined)	-3.86
CC(SCC(=O)NC(N)=O)c1ccc(Cl)cc1 (centres undefined)	4.86
Cn1cc(C2(C)CN(Cc3ccc(O)c(Cl)c3)CCO2)cn1 (centres undefined)	-4.12
O=C(NCC1CC(=O)N(CCc2ccccc2)C1)c1ccc[nH]1 (centres undefined)	-0.553
Cc1ccc(C(=O)NC2CCCCNC2=O)c(=O)[nH]1 (centres undefined)	-5.49
COC(=O)c1ccc(F)c(Cn2nc(C)cc2C)c1	4.11
CCc1nnc2n1CCN(C(=O)CCc1ccc(C)c(Cl)c1)C2	-4.01
CC(=O)N1CCC(C(=O)Nc2nc(C3CC3)cs2)CC1	-3.28
COc1ncnc(N)c1CNCC(C)Oc1ccccc1Cl (centres undefined)	0.732

Structure (SMILES)	cytotoxicity at 10 µM [%]
CN(Cc1ccncc1)C(=O)c1ccc2c(c1O)OC(C)(C)C2	1.95
N#CCCN(Cc1ccccn1)C(=O)Nc1cccc(F)c1	3.43
Nc1nccnc1C(=O)N(Cc1ccccc1O)CC1CCCO1 (centres undefined)	-4.45
Cc1ccc2c(c1)N(C(=O)C1CCCOC1)CCC2 (centres undefined)	5
Cc1cc(-c2noc(C3CCS(=O)(=O)C3)n2)ccc1F (centres undefined)	8.22
Cc1noc(C)c1Cn1cc(I)cc(C)c1=O	4.92
COc1ccc(S(=O)(=O)Cc2noc(CC(C)C)n2)cc1	5.52
c1csc(N2CCCN(c3nccn4cnnc34)CC2)n1	-5.05
COCCN1CCN(CCCc2nnnn2-c2ccccc2)CC1	5.04
CN(CCc1ccncc1)c1cnn(C)c(=O)c1Br	-5.44
CC(C)C(C)NC(=O)Nc1ccccc1CN1CCOCC1 (centres undefined)	0.795
CN(C)C(=O)N1CCN(Cc2nnc(C(C)(C)C)o2)CC1	0.278
COCC1COCCC12CCN(S(=O)(=O)c1ccccc1)CC2 (centres undefined)	0.242
CC(=O)NCc1nc(CCOc2ccc(Cl)cc2)no1	-145
COCC(O)CNC(=O)c1coc(COc2cccc(F)c2)n1 (centres undefined)	-139
CC(=O)Cc1c(C)nn(-c2cncc(C(N)=O)c2)c1C	-17.5
c1ccc2c(c1)ccn2CCCNC1CCOC2(CCOCC2)C1 (centres undefined)	-7.04
Cn1cc(-c2cc(C(=O)N3CCOCC3)c3ccc(F)cc3n2)cn1	1.5
Cc1cccc(Cn2nc(C3CCNCC3)n(-c3ccccc3)c2=O)c1	-4.68
CCN1CCC(CC(=O)NCC(O)c2cccc(OC)c2)CC1 (centres undefined)	-6.87
Cc1cccc(C)c1OC1CN(C(=O)C2CCN(C(=O)N(C)C)CC2)C1	2.69
COCc1cc(N(C)CCC(O)c2ccccc2)n2nccc2n1 (centres undefined)	-2.49

Structure (SMILES)	cytotoxicity at 10 µM [%]
O=C(C1CCC1)N1CCN(Cc2ccccc2F)[C@H]2CS(=O)(=O)C[C@H]21	0.15
O=C(Cc1c[nH]c(=O)[nH]c1=O)N1CCCCC1CCc1ccccc1 (centres undefined)	-9.05
CCc1ccccc1OCCN1CC[C@@]2(O)CCNC[C@H]2C1	-160
COCCn1cncc1-c1nc2c([nH]1)CC(C)(C)CNC2=O	8.42
Nc1nc(Sc2cccs2)cc(N2CC[C@H](CO)[C@H](O)C2)n1	2.68
Cc1ccsc1[C@@H]1CCN(C(=O)CCc2nc3ccccc3[nH]2)C[C@H]1O	-1.67
O=C(NCc1ccco1)c1ccc(N2CCOCC2)cc1	4.31
CC(C)OCCCNC(=O)CS(=O)(=O)Cc1ccc(C(C)(C)C)cc1	4.92
CC(NC(=O)NCc1cccs1)c1ccc2c(c1)CCC(=O)N2 (centres undefined)	5.41
CCc1nc(C)c(C(=O)NCCNC(=O)Cc2cccc(F)c2)s1	1.98
CC1COCCN1C(=O)Nc1cnc2c(cnn2C(C)C)c1 (centres undefined)	-2.21
Cc1cc(CN2CCOC(Cn3nc(C)cc3C)C2)on1 (centres undefined)	-5.81
Cc1ccc(S(=O)(=O)N2CSCC2C(=O)NCC(F)(F)F)cc1C (centres undefined)	-0.855
COc1ccc(OC)c(C(O)CNC(=O)Nc2ccc(F)cc2F)c1 (centres undefined)	-2.74
CN(C)c1ncccc1CNS(=O)(=O)c1cc(F)ccc1F	5.67
CCn1cc(NC(=O)NCCc2ccc3c(c2)OCCO3)cn1	-7.72
CCc1ccsc1C(=O)N1CCN(CC(C)O)CC1 (centres undefined)	-33.1
CC(c1cccc(S(N)(=O)=O)c1)N(C)CCOC(C)(C)C (centres undefined)	-32.8
NC(=O)CN1CCC(NC(=O)COc2ccc(Cl)c(Cl)c2)CC1	-8.7
CC(=O)N(Cc1noc(C)n1)C1CCN(Cc2c(C)noc2C)C1 (centres undefined)	-9.55
Cc1cnn(C2CCCN(C(=O)CCCOc3ccccc3F)C2)c1 (centres undefined)	-7.52
Cc1cnn(C2CCCN(C(=O)c3cn(-c4ccccc4)nn3)C2)c1 (centres undefined)	-22.1

Structure (SMILES)	cytotoxicity at 10 µM [%]
CCc1nnc(CN2CCC(N3CCN(CC)C3=O)CC2)o1	1.52
CCOc1ccc(CC(CNC(=O)c2ccco2)C(N)=O)cc1 (centres undefined)	8.26
COc1ccc(Br)c(C(=O)N2CCCC(c3nc(C)no3)C2)c1 (centres undefined)	7.08
Cc1noc(C2CCCN(C(=O)c3cncc(Br)c3)C2)n1 (centres undefined)	-1.82
CCC1CCCN(CC(=O)Nc2oc(C)c3c(C)n[nH]c(=O)c23)C1 (centres undefined)	-3.66
COCCN1CCC(NCc2cccnc2)C1 (centres undefined)	-10.4
Cc1nc(C)n(CC2CN(c3nnc(C)c(C)c3C#N)CCO2)n1 (centres undefined)	-0.00964
O=C1CC2(CCNCC2)C(=O)N1c1cccc(F)c1	1.7
O=C(c1ccccc1F)N1CC2(CCNCC2)c2cc(Cl)ccc21	-3.31
Cc1nnn2c1COCC(CNCc1nccs1)C2 (centres undefined)	-109
CNC(=O)CN1CC[C@H]2CN(C(=O)c3ccccc3C)C[C@H]2C1	0.793
O=C1[C@H]2CN(Cc3ccccc3)C[C@H]2CN1c1cncnc1	-4.53
c1coc(CN2CCC3(CC2)COC(COCC2CC2)C3)c1 (centres undefined)	-4.37
O=C(c1cnoc1)N1CCC[C@]2(C[C@@H](Oc3ccccn3)CO2)C1	-5.96
CC(C)C[C@H](N)C(=O)N1CC2(CCNCC2)c2cc(Cl)ccc21	-8.34
Cc1cccc(CN2C[C@H]3CCC[C@@]3(COCc3csc(C)n3)C2)n1	14.3
O=C1C[C@H]2[C@@H](CCN2Cc2ccccn2)N1Cc1cccnc1	4.88
NC1CCC(n2cc(C(=O)NC3COc4ccccc43)nn2)CC1 (centres undefined)	-4.8
CN(C)C(=O)N1C[C@H]2CC[C@@H](C1)N(C/C=C/c1ccc(F)cc1)C2	-0.545
CCCN1C[C@@H]2CC[C@H]1CN(Cc1ccc(Cn3cccn3)cc1)C2	-4.87
CC(C)=CCN1C(=O)[C@@H]2CC[C@H]1CN(Cc1cccnc1N)C2	12.3
